Drawing on ChEMBL document CHEMBL1148981, “A phthalide with in vitro growth inhibitory activity from an oidiodendron strain” (J Nat Prod, 2004), this text covers GI50 and IC50 for one compound.

One experiment has as its system OVCAR-5. The experiment in a line: Cytotoxicity against human OVCAR5 cells. In kind it is functional. In short, it runs like this:
(§1)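 Growth inhibition read as GI50. Lines were run at one of two sites. At Cetek, cells grew in ATCC-recommended media and viability was read as CellTiter Blue resazurin reduction by fluorescence at 530/590. At NCI DTP, cells grew in RPMI 1640 with 5% FBS and 2 mM L-glutamine, and viability was read by TCA fixation and sulforhodamine B total-protein staining.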

In another experiment the test system is MCF7. The experiment in a line: Cytotoxicity against human MCF7 cells. It is filed as functional. In short, it runs like this:
as §1

The subject of another experiment is EKVX. The experiment in a line: Cytotoxicity against human EKVX cells. It is filed as functional. The method in brief:
as §1

For experiment [1], the target named is T1, RAC-alpha serine/threonine-protein kinase (Homo sapiens, UniProt P31749). The experiment in a line: Inhibition of sulfhydryl-labeled human recombinant Akt1 expressed in baculovirus by affinity capillary electrophoresis assay. In short, it runs like this: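 Baculovirus-expressed human Akt1 was buffer-exchanged into 30 mM HEPES pH 7.5 with 0.1% Chaps and 150 mM NaCl. It was labeled with Fluorescein-5-EX succinimidyl ester (dye:protein 5:1) for 2 h on ice, quenched with β-mercaptoethanol and stored in 50% glycerol at -20 °C. Compound was titrated against labeled Akt1 by affinity capillary electrophoresis. IC50 is the mean of three experiments with SEM.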
T1 sequence (P31749 whole entry): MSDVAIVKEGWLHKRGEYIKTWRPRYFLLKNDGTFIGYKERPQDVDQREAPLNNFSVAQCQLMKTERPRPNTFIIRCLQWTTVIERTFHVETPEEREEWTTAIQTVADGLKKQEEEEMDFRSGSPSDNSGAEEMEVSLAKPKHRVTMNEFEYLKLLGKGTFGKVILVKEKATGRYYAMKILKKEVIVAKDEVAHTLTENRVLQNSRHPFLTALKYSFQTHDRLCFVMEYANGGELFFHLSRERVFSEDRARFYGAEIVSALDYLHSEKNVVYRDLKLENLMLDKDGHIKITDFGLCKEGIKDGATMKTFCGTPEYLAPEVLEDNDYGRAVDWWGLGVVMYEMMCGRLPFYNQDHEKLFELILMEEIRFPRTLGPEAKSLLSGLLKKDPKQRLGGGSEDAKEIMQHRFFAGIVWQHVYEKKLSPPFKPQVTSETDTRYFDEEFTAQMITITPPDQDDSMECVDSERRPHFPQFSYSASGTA

A further experiment relates to BT-549. The experiment in a line: Cytotoxicity against human BT549 cells. In kind it is functional. In short, it runs like this: as §1
The next experiment concerns U-251. Put plainly: Cytotoxicity against human U251 cells. In kind it is functional. The method in brief:
as §1

For another experiment, the system named is M14. Put plainly: Cytotoxicity against human M14 cells. It is filed as functional. The method in brief:
as §1

The test system of a further experiment is OVCAR-3. The experiment in a line: Cytotoxicity against human OVCAR-3 cells. It is filed as functional. In short, it runs like this:
as §1

In the next experiment the test system is OVCAR-8. The experiment in a line: Cytotoxicity against human OVCAR8 cells. In kind it is functional. In short, it runs like this: as §1
The subject of another experiment is HepG2. The experiment in a line: Cytotoxicity against human HepG2 cells. It is filed as functional. In short, it runs like this: as §1
In another experiment the test system is SK-MEL-28. Put plainly: Cytotoxicity against human SK-MEL-28 cells. It is filed as functional. The method in brief: as §1
The subject of the next experiment is SNB-75. Put plainly: Cytotoxicity against human SNB75 cells. In kind it is functional. The method in brief: as §1
A further experiment relates to U-937. Put plainly: Cytotoxicity against human U937 cells. In kind it is functional. In short, it runs like this: as §1
The test system of another experiment is RPMI-8226. Put plainly: Cytotoxicity against human RPMI8226 cells. It is filed as functional. The method in brief: as §1
Another experiment deals with Jurkat. The experiment in a line: Cytotoxicity against human Jurkat cells. It is filed as functional. In short, it runs like this:
as §1

A further experiment relates to K562. The experiment in a line: Cytotoxicity against human K562 cells. It is filed as functional. The method in brief: as §1
Experiment [2] deals with T1, RAC-alpha serine/threonine-protein kinase. The experiment in a line: Inhibition of sulfhydryl-labeled human recombinant Akt1 expressed in baculovirus assessed as phosphorylation of recombinant Bad protein by Western blotting. In short, it runs like this:
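Active recombinant Akt1 (50 nM final) was preincubated 5 min at room temperature with test agent in DMSO (1.4% final) in assay dilution buffer. Soluble Bad (1.2 µM final) and Mg-ATP solution were then added, followed by 30 min at 30 °C with agitation. Read-out was SDS-PAGE, PVDF transfer, anti-phospho-Bad (Ser112) with HRP secondary, chemiluminescence and densitometry. IC50 is the mean of three experiments.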

A further experiment deals with NCI-H23. The experiment in a line: Cytotoxicity against human NCI-H23 cells. In kind it is functional. The method in brief:
as §1

The test system of the next experiment is MDA-MB-435. Put plainly: Cytotoxicity against human MDA-MB-435 cells. In kind it is functional. The method in brief:
as §1

SMILES strings stand for the structures. Some results are limits rather than exact numbers.

With `CC1OC(=O)c2cc(O)c(O)c(O)c21` (centres undefined), the GI50 is 74 µM in the experiment with OVCAR-5; greater than 100 µM in the experiment with MCF7; greater than 100 µM with EKVX; 24 µM in the experiment with BT-549; greater than 100 µM with U-251; greater than 100 µM with M14. The GI50 in the experiment on OVCAR-3 is greater than 100 µM; in the experiment with OVCAR-8, 82 µM; in the experiment with HepG2, greater than 100 µM; with SK-MEL-28, 37 µM; with SNB-75, 60 µM; in the experiment on U-937, 60 µM. The concentration for 50% growth inhibition (GI50) is 67 µM with RPMI-8226; 20 µM in the experiment with Jurkat; greater than 100 µM in the experiment on K562; 87 µM in the experiment on NCI-H23; 85 µM in the experiment on MDA-MB-435. Also, the IC50 came to 19.7 µM in [1] and 30.4 µM in experiment [2].

For orientation: GI50 means the concentration that inhibits growth by half. Read a high GI50 as less potent growth inhibition. What is called IC50 is the concentration that inhibits the measured activity by half.
